From ChEMBL document CHEMBL1154490, “Novel linear triaryl guanidines, N-substituted guanidines and potential prodrugs as antiprotozoal agents” (Eur J Med Chem, 2008) come the findings set out here.

The source made the active and inactive calls. No cut-off for these calls is given here. A value given as a limit tells only on which side of the number the result lay.

Test [1] can be described thus: Binding affinity to poly(dA-dT)2 DNA assessed as change in thermal melting temperature administered at compound to DNA ratio of 0.3 by thermistor analysis. A digest of the protocol:
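Thermal melting of poly(dA-dT)2 in CAC 10 buffer (cacodylic acid 10 mM, EDTA 1 mM, NaCl 100 mM, pH 7.0), 1 cm quartz cuvettes, temperature raised 0.5 C/min. DNA quantified by A260. Compound:DNA 0.3 mol/mol, compound-free DNA as control. ΔTm reproducible within 0.5 C.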

The subject of test [2] is Trypanosoma brucei rhodesiense. Nature of the test: Antiprotozoal activity against Trypanosoma brucei rhodesiense STIB900 bloodstream form after 72 hrs by alamar blue assay. It is filed as functional, organism-based. Background: Alamar Blue is a resazurin reagent that responds to reducing activity.
Test [3] has as its system Plasmodium falciparum. Kind of test: Antiprotozoal activity against chloroquine and pyrimethamine-resistant Plasmodium falciparum K1 after 72 hrs by [3H]hypoxanthine uptake. The class given is functional, organism-based.
Test [4] deals with L6. Kind of test: Cytotoxicity against rat L6 cells after 72 hrs by alamar blue assay. The class given is cell-based. To be noted: L6, 72 h. A digest of the protocol:
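Cultured L6 rat myoblasts exposed to compound; viability read by the same Alamar Blue procedure used for the STIB900 trypanosome assay; duplicate determinations.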

Test [5] concerns Trypanosoma brucei rhodesiense. Nature of the test: Antitrypanosomal activity against Trypanosoma brucei rhodesiense STIB900 infected in mouse assessed as parasite-free survival at 20 mg/kg, ip administered on day 3 to 6 after infection measured on day 60. The class given is functional, organism-based. On the set-up: dose 20 mg/kg. Summed up: (§1)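 STIB900 acute mouse infection model with four infected mice per group. Parent compounds were given intraperitoneally and prodrugs orally, once daily for 4 days. Read-outs were the number of mice alive and parasite-free at day 60, and average days of survival.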

Test [6] relates to Trypanosoma brucei rhodesiense. Kind of test: Antitrypanosomal activity against Trypanosoma brucei rhodesiense STIB900 infected in mouse assessed as average survival days at 20 mg/kg, ip administered on day 3 to 6 after infection. It is filed as functional. To be noted: route intraperitoneal.
Test [7] relates to Trypanosoma brucei rhodesiense. Nature of the test: Antitrypanosomal activity against Trypanosoma brucei rhodesiense STIB900 infected in mouse assessed as average survival days at 25 mg/kg, po administered on day 3 to 6 after infection. The class given is functional.
For test [8], the system named is Trypanosoma brucei rhodesiense. Kind of test: Antitrypanosomal activity against Trypanosoma brucei rhodesiense STIB900 infected in mouse assessed as parasite-free survival at 25 mg/kg, po administered on day 3 to 6 after infection measured on day 60. The class given is functional, organism-based. On the set-up: dose 25 mg/kg. Summed up:
as §1

Test [9] deals with Trypanosoma brucei rhodesiense. Nature of the test: Antitrypanosomal activity against Trypanosoma brucei rhodesiense STIB900 infected in mouse assessed as average survival days at 25 mg/kg, ip administered on day 3 to 6 after infection. The class given is functional. To be noted: route intraperitoneal.
The test system of test [10] is Trypanosoma brucei rhodesiense. Nature of the test: Antitrypanosomal activity against Trypanosoma brucei rhodesiense STIB900 infected in mouse assessed as parasite-free survival at 25 mg/kg, ip administered on day 3 to 6 after infection measured on day 60. On the set-up: dose 25 mg/kg. The class given is functional, organism-based.

By ΔTm is commonly meant the shift of the melting midpoint relative to a reference. Broadly, the IC50 is the midpoint of a concentration-inhibition curve. As to `CNC(=N)Nc1ccc(-c2ccc(-c3ccc(NC(=N)NC)cc3)cc2)cc1`, the ΔTm in test [1] amounted to 13 °C. Moreover, the IC50 in test [2] was found to be 0.018 µM; in [3] it was 7 nM; in [4], 65.1 µM. For the same compound, the outcome in test [5] was inactive. The Activity in [6] is >56 days.
Consider `CCOC(=O)/N=C(\NC)Nc1ccc(-c2ccc(-c3ccc(N/C(=N/C(=O)OCC)NC)cc3)cc2)cc1`, for which the Activity in [7] worked out at 20.25 days. For the same compound, the values for the IC50 in test [2], in test [3] and in [4] were 7.5 µM, 8.9 nM and 5.7 µM, respectively. Moreover, the result in [8] was inactive.
For `CCOC(=O)/N=C(\NC)Nc1ccc(-c2ccc(-c3ccc(N/C(=N/C(=O)OCC)NC)cn3)cc2)nc1`, the Activity in test [9] amounted to 7.75 days. Also, the IC50 was 17.8 µM in test [2], 2.6 nM in [3] and > 169 µM in test [4]. The result in [10] was inactive.
With `CNC(=N)Nc1ccc(-c2ccc(-c3ccc(NC(=N)NC)cn3)cc2)nc1`, the ΔTm in test [1] came to 10.2 °C. The IC50 in [2] was 0.134 µM; in [3], 54 nM; in [4], > 161 µM. In test [5], the outcome was inactive. In [6], the Activity is >47 days.
In the case of `CC(C)NC(=N)Nc1ccc(-c2ccc(-c3ccc(NC(=N)NC(C)C)cc3)cc2)cc1`, in [1], the ΔTm is 9.3 °C. For the same compound, the IC50 is 0.53 µM in [2], 14 nM in test [3] and 21.9 µM in [4].
Turning to `CCOC(=O)/N=C(\N)Nc1ccc(-c2ccc(-c3ccc(N/C(N)=N/C(=O)OCC)cn3)cc2)nc1`, the IC50 in test [2] is 61 µM; in [3] it was 1.9 nM; in [4], > 181 µM. The result in test [8] was inactive.
`N=C(N)Nc1ccc(-c2ccc(-c3ccc(NC(=N)N)cc3)cc2)cc1`: the ΔTm in test [1] is 14.2 °C. Moreover, the IC50 in [2] worked out at 0.018 µM; in test [3], 27 nM; in test [4], 25.4 µM. Further, in test [5], the result was inactive. Besides, in test [6], the Activity is >54.5 days.
Regarding `CCOC(=O)/N=C(\N)Nc1ccc(-c2ccc(-c3ccc(N/C(N)=N/C(=O)OCC)cc3)cc2)cc1`, in [7], the Activity stood at 20.25 days. In addition, the IC50 is 142 µM in [2], 1.7 nM in [3] and > 181 µM in [4]. The outcome in test [8] was inactive.
Regarding `N=C(N)Nc1ccc(-c2ccc(-c3ccc(NC(=N)N)cn3)cc2)nc1`, in [1], the ΔTm was found to be 9.2 °C. Further, the values for the IC50 in test [2], in test [3] and in test [4] were 0.169 µM, 151 nM and 152 µM, respectively. Moreover, the outcome in test [5] was inactive. The Activity in test [6] turned out to be 8.5 days.
Turning to `CC(C)NC(=N)Nc1ccc(-c2ccc(-c3ccc(NC(=N)NC(C)C)cn3)cc2)nc1`, in [1], the ΔTm worked out at 8.1 °C. Besides, the IC50 in test [2] was 11.9 µM; in test [3], 393 nM; in test [4], 89.7 µM.
On to `CCOC(=O)/N=C(/Nc1ccc(-c2ccc(-c3ccc(N/C(=N/C(=O)OCC)NC(C)C)cc3)cc2)cc1)NC(C)C`, for which the IC50 stood at 14.2 µM in test [2], 4.5 nM in [3] and 5.3 µM in [4].
Turning to `N=C(N)c1ccc(-c2ccc(-c3ccc(C(=N)N)cc3)cc2)cc1`, the ΔTm in test [1] was 18.2 °C. In test [3], this compound came in with an IC50 of 1 nM. The result in test [5] was inactive. For the same compound, the Activity in [6] was determined as 29 days.
For the compound `CCOC(=O)/N=C(/Nc1ccc(-c2ccc(-c3ccc(N/C(=N/C(=O)OCC)NC(C)C)cn3)cc2)nc1)NC(C)C`, the figures for the IC50 in [2], in [3] and in [4] were 8.2 µM, 2.9 nM and > 135 µM, respectively.
